Source: PubChem BioAssay (several laboratories)
Bim-Bfl-1: inhibitors of Bim binding to Bfl-1, primary screen, biochemical, multiplexed, bead-based flow cytometry | inhibition, % at 10 µM | Bim-Bfl-1 binding inhibition | 0.12% of 190,000 active | Bcl-2-related protein A1 (Homo sapiens), Q16548 | AID 1008, 2008;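 further: 0% = wells without compound plus tracer and 100% = blocker peptide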
Bim-Bcl-XL: inhibitors of Bim-Bcl-XL binding, primary screen, biochemical, multiplexed, bead flow cytometry, human Bcl-XL. Bcl-2-like protein 1 (Homo sapiens), Q07817. Bim peptide-Bcl-XL binding, fluorescence. inhibition, % at 10 µM. 0.04% of 190,000 active
Rad51 HR inh: human RAD51 strand exchange inhibitors, primary screen, biochemical, fluorescence; DNA repair protein RAD51 homolog 1 (Homo sapiens), Q06609; 0.085% of 200,000 active; inhibition, % at 10 µM; AID 1385, 2008; hRad51 DNA strand exchange, fluorescence dequenching;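 active means inhibition above 40% at the single screening dose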;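 further: 0% = DMSO control wells and 100% = blanks with heterologous ssDNA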
Target sequence (Q06609 whole entry, looked up): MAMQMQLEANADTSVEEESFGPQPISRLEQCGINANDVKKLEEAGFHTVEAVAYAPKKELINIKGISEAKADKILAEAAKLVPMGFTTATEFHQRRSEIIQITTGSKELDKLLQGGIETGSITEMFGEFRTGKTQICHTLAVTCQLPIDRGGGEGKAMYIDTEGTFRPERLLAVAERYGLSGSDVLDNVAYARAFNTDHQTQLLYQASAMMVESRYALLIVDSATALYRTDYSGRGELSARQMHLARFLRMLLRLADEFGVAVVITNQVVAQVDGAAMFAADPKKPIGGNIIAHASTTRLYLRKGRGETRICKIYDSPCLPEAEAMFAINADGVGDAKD
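Assay system: Human Rad51 nucleoprotein filaments preassembled on unlabelled ssDNA | Reagent: Donor/quencher-labelled 47-bp dsDNA substrate | Doses: One concentration, 10 µM final | Times: 37 °C 15-min filament assembly, 30-min compound preincubation, 15-min exchange | Technique: Fluorescein emission 520 nm, excitation 485 nm | Benchmarks: Plate control and blank wells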
Bim-Bcl-W: inhibitors of Bim binding to Bcl-W, primary screen, biochemical, multiplexed, bead-based flow cytometry. Bcl-2-like protein 2 (Homo sapiens), Q92843. Bim peptide-Bcl-W binding. inhibition, % at 10 µM. 0.02% of 190,000 active. AID 952, 2007;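 further: 0% = bound tracer without compound and 100% = peptide blocker; higher means less fluorescent Bim peptide bound to Bcl-W beads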
Target sequence (Q92843 whole entry, looked up): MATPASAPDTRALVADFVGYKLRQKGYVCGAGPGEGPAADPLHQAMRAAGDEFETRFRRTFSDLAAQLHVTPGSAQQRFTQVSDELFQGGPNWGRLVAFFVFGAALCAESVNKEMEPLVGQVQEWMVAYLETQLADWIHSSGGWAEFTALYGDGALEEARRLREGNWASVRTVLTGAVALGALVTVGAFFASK
Bcl-2 Bim block: inhibitors of Bim-Bcl-2 binding, primary screen, biochemical, multiplexed, human Bcl-2 family; Apoptosis regulator Bcl-2 (Homo sapiens), P10415; Bead-based flow cytometry, Bim peptide-Bcl-2 binding; inhibition, % at 10 µM; 0.06% of 190,000 active; AID 950, 2007; in the data active means inhibition above about 40%; inconclusive means no clear call, values can overlap the other calls;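 further: 0% = no compound wells with probe peptide and 100% = reference peptide inhibitor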
Bcl-B Bim block: inhibitors of Bim-Bcl-B binding, primary screen, biochemical, multiplexed, human Bcl-2 family | Bcl-2-like protein 10 (Homo sapiens), Q9HD36 | bead-based flow cytometry, Bim peptide-Bcl-B binding | inhibition, % at 10 µM | 0.073% of 190,000 active | AID 951, 2007;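 further: 0% = tracer peptide without compound and 100% = reference inhibitor peptide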
An asterisk follows results filed as active; u = inconclusive; x = no result shown. Hits are enriched below; roughly 0.23% of the tested compounds scored in any of these assays. Unless noted, no stated cut-off is given here; in the data, active means inhibition above about 40%.

SMILES	Bim-Bfl-1	Bim-Bcl-XL	Rad51 HR inh	Bim-Bcl-W	Bcl-2 Bim block	Bcl-B Bim block
CCOC(=O)CN1C(=O)N[C@@H](c2ccccc2)[C@@H](C(=O)OC)[C@H]1C	x	x	1.9	x	x	x
O=C(O)c1cc(C(F)(F)F)nc2c(C(F)(F)F)cccc12	-4.0	2.0	-8.6	0.0	-4.0	-1.0
CN(Cc1cccs1)C(=O)CCc1c[nH]c2ccccc12	20.0	-1.0	-0.2	1.0	48.0*	50.0*
CC(/C=C/C(=O)c1ccc(C)cc1)=C\c1ccccc1	47.0*	48.0*	x	27.0	33.0	23.0
CC(=O)N1CCN(C(=O)c2ccc(-n3c(C)ccc3C)cc2)CC1	7.0	10.0	-4.4	6.0	17.0	41.0*
Cn1ccnc1Sc1nnnn1-c1ccccc1	2.0	-7.0	-4.3	-3.0	2.0	0.0
COc1ccc(CN2CCN(C(=O)C3CCC(CNS(=O)(=O)c4ccc(C)cc4)CC3)CC2)c(OC)c1OC (stereo not given)	10.0	3.0	-1.4	4.0	8.0	0.0
Cc1ccc(Cn2ccc(O)c(Cc3ccccc3)c2=O)cc1	-5.0	-2.0	-33.8	0.0	-1.0	0.0
COc1cc(/C=C2\CC/C(=C\c3cc(OC)c(O)c(OC)c3)C2=O)cc(OC)c1O	50.0*	25.0	-42.0	43.0*	37.0	18.0
CCOC(=O)N1CCN(CC(=O)Nc2cc(OC)c(OC)cc2C#N)CC1	2.0	3.0	x	0.0	3.0	7.0
O=C(C[n+]1ccc(-c2nnc3n2CCC3)cc1)c1ccc(Cl)c(Cl)c1	2.0	14.0	x	25.0	11.0	43.0*
O=C(NC1=NCCS1)NC12CC3CC(CC(C3)C1)C2	60.0*	18.0	-3.9	15.0	84.0*	84.0*
OCCCNC(=S)Nc1ccc2nc(-c3ccccn3)c(-c3ccccn3)nc2c1	-8.0	-14.0	-2.5	5.0	-1.0	-10.0
CN1CCN(C2=C(Cl)C(=O)N(Cc3ccccc3)C2=O)CC1	-13.0	-4.0	52.4*	-1.0	-8.0	-7.0
Cc1c(-c2ccncc2)oc2ccc(Br)cc2c1=O	-4.0	2.0	-0.8	-1.0	-1.0	1.0
Cc1nc(=S)c2c([nH]1)-c1ccccc1CC21CCCCC1	x	x	-12.0	x	x	x
C(=N\Nc1nc2ccccc2s1)/c1cccs1	20.0	12.0	-3.3	13.0	17.0	17.0
Cc1ccc(S(=O)(=O)NN2C(=O)c3ccccc3NC2C)cc1 (stereo not given)	0.0	-5.0	4.5	-3.0	0.0	-3.0
COCc1cc(C)nc2sc(C(=O)NCCO)c(-n3cccc3)c12	-4.0	-2.0	44.8*	0.0	-3.0	1.0
O=C(N/N=C/c1ccc(-c2ccccc2[N+](=O)[O-])o1)c1cncc(Br)c1	28.0	48.0*	-15.8	32.0	18.0	24.0
COc1ccc(CCNC(=O)c2cc(-c3ccncc3)nc3c(Cl)cccc23)cc1OC	-3.0	-1.0	1.0	1.0	0.0	0.0
CN(C1=C(NC(=O)c2ccccc2)C(=O)c2ccccc2C1=O)C1CCS(=O)(=O)C1 (stereo not given)	-7.0	-8.0	x	-4.0	-6.0	-7.0
COC(=O)Cc1ccc(NC(=S)N2CCN(c3cccc(O)c3)CC2)cc1	2.0	12.0	6.5	11.0	18.0	50.0*
O=C(Nc1cccc(Cl)c1)Nc1ccc(Cl)cn1	51.0*	30.0	-8.2	18.0	77.0*	72.0*
O=C(O)CCCNc1cc(N2CCC3(CC2)OCCO3)c2noc3c2c1C(=O)c1ccccc1-3	42.0*	26.0	x	37.0	23.0	5.0
SMILES	Bim-Bfl-1	Bim-Bcl-XL	Rad51 HR inh	Bim-Bcl-W	Bcl-2 Bim block	Bcl-B Bim block
Cc1cc(-c2nnc(CCC(=O)NC(C)c3cccc4ccccc34)o2)no1 (stereo not given)	44.0*	17.0	0.7	11.0	73.0*	78.0*
COC(=O)Cc1ccc(NC(=S)N2CCN(c3ccc(OC)cc3)CC2)cc1	13.0	5.0	1.7	8.0	7.0	7.0
COc1cc(C2NC(=O)NC(c3ccccc3)=C2C(C)=O)cc([N+](=O)[O-])c1O (stereo not given)	-4.0	-1.0	x	2.0	-1.0	-2.0
CN(C)c1ncc(C2=C(Cl)C(=O)C(N3CCCC3)=C(Cl)C2=O)s1	92.0*	48.0*	-8.9	83.0*	70.0*	46.0*
CN(CC1CCOCC1)C(=O)CC1C(=O)NCCN1Cc1cccc(Oc2ccccc2)c1 (stereo not given)	-4.0	-6.0	x	-3.0	-9.0	-6.0
C[C@H]1CCC[C@]2(O[C@H](CCO)C[C@@H](O)[C@@H]2O)O1	x	x	-10.8	x	x	x
COCCn1c(=NC(=O)CSC(C)=O)sc2cc(OC)ccc21	-10.0	-11.0	6.2	-5.0	-10.0	-13.0
Nc1c(C(=O)NCc2ccco2)sc2nc3c(cc12)C(=O)CCC3	48.0*	16.0	4.2	42.0*	20.0	6.0
O=C(c1cc(=O)c2ccccc2o1)N1CCN(c2ccccc2F)CC1	58.0*	37.0	-3.5	58.0*	66.0*	52.0*
COc1ccc(-n2cnnc2SCC(=O)Nc2cc(C)on2)cc1	-4.0	-1.0	44.4*	-3.0	-1.0	-3.0
O=C(N/N=C/c1ccncc1)c1cccc(NC(=O)c2ccccc2Cl)c1	34.0	43.0*	0.5	29.0	32.0	21.0
CNCc1ccccc1Sc1ccc(O)c(O)c1	46.0*	6.0	9.0	21.0	17.0	1.0
CC(=O)OCCNc1cc(SCc2ccco2)c2nonc2c1[N+](=O)[O-]	13.0	-5.0	x	2.0	-1.0	-11.0
C=CCC(O)(CC=C)C(C)N (stereo not given)	-5.0	0.0	10.3	0.0	2.0	-1.0
O=S(=O)(Nc1ccc(O)c(CN2CCCCC2)c1)c1ccccc1	-3.0	-4.0	56.6*	-2.0	0.0	0.0
CC(=O)c1cnc(N(C)C)s1	3.0	0.0	4.0	2.0	7.0	3.0
COc1ccc(N2CCN(C(=O)c3cn(C4CCCC4)c(=O)c4c3c3ccccc3n4C)CC2)cc1	-8.0	-12.0	x	2.0	-6.0	-6.0
COc1ccc(N2CCN(CCCNC(=O)CCCn3c(=O)[nH]c4ccsc4c3=O)CC2)cc1	30.0	1.0	x	4.0	62.0*	67.0*
CN(C)c1ccc(/C=N/NC(=O)CN2CCN(c3ccc(F)cc3)CC2)cc1	0.0	0.0	9.1	-4.0	0.0	-4.0
COC(=O)COc1ccc(S(=O)(=O)NCCC2=CCCCC2)cc1	-7.0	-7.0	7.9	0.0	-9.0	-7.0
Cc1cccc(N2C(S)=C(C#N)C(=O)NC2c2cccs2)c1 (stereo not given)	42.0*	35.0	3.2	25.0	21.0	18.0
O=C(Nc1ccc2nc(-c3ccco3)c(-c3ccco3)nc2c1)NC1CC1	50.0*	20.0	x	35.0	37.0	14.0
NC(N)=Nc1nc2ccccc2o1	x	x	8.7	x	x	x
O=C(c1cc(=O)c2ccccc2o1)N1CCN(c2cccc(Cl)c2)CC1	-8.0	0.0	-4.8	3.0	-3.0	0.0
CCN(C(=O)COc1cc(=O)n(CC)c2ccccc12)c1cccc(Cl)c1	-8.0	7.0	-2.8	5.0	-1.0	-6.0
COc1cccc(NC(=O)N2CCCC2)c1	-2.0	1.0	42.5*	0.0	1.0	2.0
